In brackets after ≈: the same amount, converted by molar mass.
Key:
Escherichia coli [1] = assay: Minimum inhibitory concentration against Escherichia coli (Tol C); type: functional
How it was run: (§1)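 Growth inhibition by serial dilution. MIC reported in µg/mL as the average of triplicate measurements.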

Escherichia coli [2] = assay: Minimum inhibitory concentration against Escherichia coli; type: functional; how it was run: as §1
Staphylococcus aureus = assay: Minimum inhibitory concentration against Staphylococcus aureus; type: functional; how it was run: as §1
[3] = biological target: DNA-directed RNA polymerase subunit beta (Escherichia coli K-12) (UniProt P0A8V2); assay: In vitro percent inhibition against RNA polymerase of Escherichia coli in nucleotide coupled NADPH/pyrophosphate release assay at 10 uM; type: functional
Chain of DNA-directed RNA polymerase subunit beta (Escherichia coli K-12) (P0A8V2 whole entry, looked up): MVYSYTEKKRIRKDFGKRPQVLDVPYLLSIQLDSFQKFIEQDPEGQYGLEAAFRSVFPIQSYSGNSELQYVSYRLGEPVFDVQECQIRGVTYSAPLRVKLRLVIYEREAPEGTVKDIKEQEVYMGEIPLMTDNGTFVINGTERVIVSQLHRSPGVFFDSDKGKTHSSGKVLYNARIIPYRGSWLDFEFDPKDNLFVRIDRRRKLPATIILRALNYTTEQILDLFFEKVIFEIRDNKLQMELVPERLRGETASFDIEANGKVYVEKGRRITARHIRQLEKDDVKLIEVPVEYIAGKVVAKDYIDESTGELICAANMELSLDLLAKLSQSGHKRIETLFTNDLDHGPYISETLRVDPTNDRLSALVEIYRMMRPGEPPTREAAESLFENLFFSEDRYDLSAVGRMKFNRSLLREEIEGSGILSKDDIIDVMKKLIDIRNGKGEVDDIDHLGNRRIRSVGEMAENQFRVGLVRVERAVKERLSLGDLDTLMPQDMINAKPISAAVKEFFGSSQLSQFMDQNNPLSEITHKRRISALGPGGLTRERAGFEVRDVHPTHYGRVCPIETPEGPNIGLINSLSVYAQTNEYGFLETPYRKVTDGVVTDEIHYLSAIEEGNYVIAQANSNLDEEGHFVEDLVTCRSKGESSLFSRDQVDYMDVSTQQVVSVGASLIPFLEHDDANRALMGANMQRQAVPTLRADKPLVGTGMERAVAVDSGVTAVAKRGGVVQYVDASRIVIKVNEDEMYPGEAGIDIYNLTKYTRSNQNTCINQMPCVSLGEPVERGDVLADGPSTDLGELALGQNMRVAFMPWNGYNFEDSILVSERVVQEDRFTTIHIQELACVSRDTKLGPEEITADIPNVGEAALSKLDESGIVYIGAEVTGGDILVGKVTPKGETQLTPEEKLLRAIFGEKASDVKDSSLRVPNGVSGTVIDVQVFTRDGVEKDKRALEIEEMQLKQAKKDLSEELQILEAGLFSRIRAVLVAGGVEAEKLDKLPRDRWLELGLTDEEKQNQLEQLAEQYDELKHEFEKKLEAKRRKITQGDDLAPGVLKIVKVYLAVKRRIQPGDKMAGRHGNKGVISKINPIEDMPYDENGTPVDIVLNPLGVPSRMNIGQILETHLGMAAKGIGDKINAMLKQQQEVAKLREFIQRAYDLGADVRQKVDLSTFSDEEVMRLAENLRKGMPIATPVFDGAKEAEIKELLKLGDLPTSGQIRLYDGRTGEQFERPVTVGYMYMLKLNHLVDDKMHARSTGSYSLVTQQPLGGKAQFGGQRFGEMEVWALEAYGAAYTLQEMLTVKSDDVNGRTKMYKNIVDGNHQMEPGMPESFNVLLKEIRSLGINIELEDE
How it was run: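 E. coli RNA polymerase activity measured in a nucleotide-coupled NADPH/pyrophosphate release assay. NADPH was read by fluorescence (emission ~440 nm) rather than absorbance at 340 nm. For weaker inhibitors, percent inhibition was recorded at 10 µM instead of an IC50.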

[4] = biological target: DNA-directed RNA polymerase subunit beta (Escherichia coli K-12, UniProt P0A8V2); assay: In vitro inhibitory activity against RNA polymerase of Escherichia coli
Chain of DNA-directed RNA polymerase subunit beta (P0A8V2 whole entry): as the sequence (P0A8V2 whole entry, looked up) above
How it was run: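 E. coli RNAP activity measured by a nucleotide-coupled assay that links pyrophosphate release to NADPH. NADPH was read by fluorescence (emission ~440 nm) instead of absorbance at 340 nm. IC50 was determined; for weak inhibitors, percent inhibition at 10 µM was reported instead. Selected compounds were also tested by radiolabeled nucleotide incorporation into RNA.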

SMILES	MIC (Escherichia coli [1])	MIC (Escherichia coli [2])	MIC (Staphylococcus aureus)	inhibition [3]	IC50 [4]
CCCC/C(C)=C/CNC(=O)c1c(O)cc(C(C)CC/C=C/NC(=O)OC)oc1=O (centres undefined)	> 64 µg/mL	> 64 µg/mL	> 64 µg/mL	< 20%	–
CCCC/C(C)=C/C=C(\C)C(=O)c1c(O)cc(C(C)CCCCNC(=O)OC)oc1=O (centres undefined)	8 µg/mL (≈ 18.5 µM)	> 64 µg/mL	64 µg/mL (≈ 148 µM)	–	4000 nM
CCCC/C(C)=C/C=C(\C)C(=O)c1c(O)cc(C(C)CC/C=C/NC(=O)OCCN2CCOCC2)oc1=O (centres undefined)	> 64 µg/mL	> 64 µg/mL	> 64 µg/mL	< 20%	–
CCCC/C(C)=C/C=C(\C)C(=O)c1c(O)cc(C(C)CCCC=O)oc1=O (centres undefined)	> 64 µg/mL	> 64 µg/mL	> 64 µg/mL	< 20%	–
CCCC/C(C)=C\C=C(\C)C(=O)c1c(O)cc(C(C)CC/C=C/NC(=O)OC)oc1=O (centres undefined)	16 µg/mL (≈ 37.1 µM)	> 64 µg/mL	16 µg/mL (≈ 37.1 µM)	–	2500 nM
CCCC/C(C)=C/C=C(\C)C(=O)c1c(O)cc(C(C)CC/C=C/NC(=O)OCCN(C)C)oc1=O (centres undefined)	> 64 µg/mL	> 64 µg/mL	> 64 µg/mL	< 20%	–
CCCC/C(C)=C/C=C(\C)C(=O)c1c(O)cc(C(C)CC/C=C\NC(=O)OC)oc1=O (centres undefined)	4 µg/mL (≈ 9.27 µM)	> 64 µg/mL	4 µg/mL (≈ 9.27 µM)	–	1260 nM
CCCC/C(C)=C/C=C(\C)C(=O)c1c(OC)cc(C(C)CC/C=C/NC(=O)OC)oc1=O (centres undefined)	> 64 µg/mL	> 64 µg/mL	> 64 µg/mL	–	4200 nM
CCC(=O)c1c(O)cc(C(C)CC/C=C/NC(=O)OC)oc1=O (centres undefined)	> 64 µg/mL	> 64 µg/mL	> 64 µg/mL	< 20%	–
CCCC/C(C)=C/C=C(\C)C(=O)c1c(O)cc(C(C)CC/C=C/C(=O)OC)oc1=O (centres undefined)	> 64 µg/mL	> 64 µg/mL	> 64 µg/mL	< 20%	–
CCCC/C(C)=C/C=C(\C)C(=O)c1c(O)cc(C(C)CC/C=C/NC(=O)OC)oc1=O (centres undefined)	2 µg/mL (≈ 4.63 µM)	> 64 µg/mL	1 µg/mL (≈ 2.32 µM)	–	920 nM
CCCC/C=C/C=C(\C)C(=O)c1c(O)cc(C(C)CC/C=C/NC(=O)OC)oc1=O (centres undefined)	2 µg/mL (≈ 4.79 µM)	> 64 µg/mL	16 µg/mL (≈ 38.3 µM)	–	1040 nM
CCCC/C(C)=C/C=C(\C)C(=O)c1c(O)cc(C(C)Cc2cccc(NC(=O)OC)c2)oc1=O (centres undefined)	> 64 µg/mL	> 64 µg/mL	> 64 µg/mL	< 20%	–
CCCC/C(C)=C/C=C(\C)C(=O)c1c(O)cc(CCC/C=C/NC(=O)OC)oc1=O [DESMETHYL MYXOPYRONIN B]	1 µg/mL (≈ 2.4 µM)	> 64 µg/mL	4 µg/mL (≈ 9.58 µM)	–	340 nM
CCCC/C(C)=C/C=C(\C)C(=O)c1c(O)cc(C(C)Cc2ccc(NC(=O)OC)cc2)oc1=O (centres undefined)	> 64 µg/mL	> 64 µg/mL	> 64 µg/mL	< 20%	–
CCCC/C(C)=C/C=C/C(=O)c1c(O)cc(C(C)CC/C=C/NC(=O)OC)oc1=O (centres undefined)	32 µg/mL (≈ 76.6 µM)	> 64 µg/mL	64 µg/mL (≈ 153 µM)	70%	–

Source: ChEMBL document CHEMBL1138635, “Myxopyronin B analogs as inhibitors of RNA polymerase, synthesis and biological evaluation” (Bioorg Med Chem Lett, 2004)
